Data on 97 molecules can be found in ChEMBL document CHEMBL4513216, “Probing the Open Global Health Chemical Diversity Library for Multistage-Active Starting Points for Next-Generation Antimalarials” (ACS Infect Dis, 2020).

A short description of this series: Toxicity liver stage against HepG2, at 10uM. Set-up: test concentration 10 uM, cell line HepG2-A16-CD81EGFP. The class given is cell-based. The settings on record: human, HepG2-A16-CD81EGFP cells; read-out: INHIBITION
The method, boiled down:
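Uninfected HepG2-A16-CD81EGFP cells, 3 × 10^3 per well, 1536-well, plated on prespotted compound at 10 μM final, parasite-free screening media added to match infected plates; puromycin 10 μM positive, DMSO 0.5% negative; run in parallel with 48 h PbLuc assay at 37 °C, 5% CO2; viability by CellTiter-Glo luminescence, normalized to controls.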
Take `COc1ccccc1CN(C)C(=O)c1cc(CN2CCC(O)CC2)on1`: the cytotoxicity at 10 µM is -26.7%. Under `Cc1nc2[nH]cnc(Nc3ccn(C)n3)c-2n1` stands 18.2%; under `COc1ccc(OC)c(C(=O)N(C)Cc2nnc3ccccn23)c1`, -0.972%; under `CC(NC(=O)c1ccc(=O)n(C)c1)c1ccccc1-n1cccn1` (configuration not stated), 2.68%. Under `c1cnc(N2CCOCC3(CN(Cc4ccsc4)CCO3)C2)nc1` (configuration not stated) stands 5.83%.

For the molecule `CCN1CCN(C(=O)COCc2nc(-c3ccncc3)no2)CC1`, the cytotoxicity at 10 µM was -8.72%. With `Cc1cc(C)n(-c2ccc(CNCc3ccc(C)o3)cn2)n1` the figure was -6.57%; with `O=C(c1cccs1)N1CCC2(C1)c1ccccc1S(=O)(=O)N2CC1CC1` (configuration not stated), -4.27%; with `CCc1noc(CN(C)C(=O)C(C)(C)Oc2cccc(Cl)c2)n1`, -3.63%.

In the case of `O=C(Cc1cccc(F)c1)N1C[C@H]2CN(Cc3ccccn3)C[C@H]2C1`, the cytotoxicity at 10 µM is -2.25%.

In the case of `O=C1NCc2ccccc2CC12CCCN(CCCc1ccccc1)C2` (configuration not stated), the cytotoxicity at 10 µM was 10.3%. `CSCc1ccc(CNC2CCCN(c3ccc(C)nn3)C2)o1` (configuration not stated): the cytotoxicity at 10 µM is -13.2%. With `Cc1cc(NCCS(C)(=O)=O)nc2cc3c(cc12)CCC3` the figure was 8.05%; with `Cc1nc2ccccc2nc1CN1CCCCC1Cn1cccn1` (configuration not stated), 3.94%; with `COc1ccc(CN2CCN(CC3CC3)[C@@H]3CS(=O)(=O)C[C@@H]32)cc1O`, -0.931%.

Turning to `COCCO[C@H]1CCN(C(=O)c2ccco2)[C@H]1Cc1cnn(C)c1`, the cytotoxicity at 10 µM is 2.4%.

For `O=C1CC(c2cccs2)c2snc(C(=O)O)c2N1` (configuration not stated), the cytotoxicity at 10 µM is -11.1%.

Turning to `NCc1ccc(N2CCN(c3ncccn3)CC2)c(F)c1`, the cytotoxicity at 10 µM is -50.8%.

With `CCN(Cc1ccc2c(c1)OCO2)c1ncc(S(N)(=O)=O)s1`, the cytotoxicity at 10 µM was 8.14%. Under `Cc1nc(C)c(C(=O)N2CCC(O)(Cn3ccc4ccncc43)CC2)s1` stands -21.7%. For the molecule `O=C(c1cccs1)N1CCC2(CC1)CC(Oc1ccccc1)CO2` (configuration not stated), the cytotoxicity at 10 µM stood at 15.4%. Regarding `Cc1ccc(CNC(C)c2ccc(N3CCN(C)CC3)c(F)c2)o1` (configuration not stated), the cytotoxicity at 10 µM is -2.76%.

With `Cc1cc(CCC(=O)N(C)C)nc(C2CCCCN2)n1` (configuration not stated), the cytotoxicity at 10 µM was -2.39%. Under `COCCCN1Cc2cccc(NC(=O)C(C)(C)C)c2C1` stands 2.06%; under `CN(Cc1cnn(C)c1)C(=O)c1ccc(=O)n(C)n1`, -7.87%. With `CSC1(CNC(=O)N(C)Cc2ccc(Cl)s2)CCOCC1` the figure was 8.08%.

As to `Cc1ccc(CC(=O)NCC(O)c2cccc(C(F)(F)F)c2)cn1` (configuration not stated), the cytotoxicity at 10 µM is -18.6%. Under `CCOc1c(Br)cc(C2c3c(n[nH]c3C)N=C3COC(=O)C32)cc1OC` (configuration not stated) stands 47.1%; under `CC(C)(C)C1SCC(=O)Nc2c1c(O)nn2C1CCCC1` (configuration not stated), 3.36%. Under `CC(c1cccc(Cl)c1)N1CCN(S(C)(=O)=O)CC1` (configuration not stated) stands 1.81%; under `O=C(Cc1ccccn1)N1CCn2cc(Cn3cncn3)nc2C1`, -129%.

As to `O=C1OCCN1C1CCN(Cc2cc3n(n2)CCCNC3)CC1`, the cytotoxicity at 10 µM was 12.7%. For `CS(=O)(=O)c1ccc(NC(=O)NCc2ccc3c(c2)CCC3)cn1`, the cytotoxicity at 10 µM was -4.92%. With `COc1cc(CNC2CCc3nc(C)nn3C2)cc2c1OCCO2` (configuration not stated) the figure was -9.16%; with `c1cn(-c2ccc(N3CCC(NC4CC4)CC3)cc2)cn1`, 5.16%; with `CC(C)c1ccc(C(CN)N2CCc3sccc3C2)cc1` (configuration not stated), 1.66%. Under `Cc1c(Br)c(C(=O)NC(C)c2ccccc2)nn1C` (configuration not stated) stands -4.34%; under `Fc1cccnc1N1CCCC(c2nccs2)C1` (configuration not stated), 1.48%; under `O=C(NCCCO)C1(CC2CC(c3ccc(F)cc3)=NO2)CCOCC1` (configuration not stated), 1.41%.

`CNC(=O)[C@@H](C1CCCCC1)N1CCC[C@H]1C(=O)N(C)CCN(C)C`: the cytotoxicity at 10 µM was -0.39%. Under `CCn1c(C)cc(C(=O)N2C[C@@H](C(=O)O)[C@H](c3ccccc3)C2)c1C` stands -0.173%; under `CCN(C(=O)COc1nc(C(C)(C)C)no1)C1CC1`, 3.2%; under `Cc1ccc(N2CC[C@H]3OCC[C@@]3(C(=O)N(C)C)C2)nn1`, 1.11%. Under `c1cnc(NCc2cncc3c2CCN(Cc2cccnc2)C3)nc1` stands -68.5%; under `Cc1noc(CN(C)c2ccccc2)n1`, 8.82%. With `Cc1cnn(CC2CN(c3ncnc4[nH]ccc34)CCO2)c1` (configuration not stated) the figure was -1.91%; with `CCc1nc(CN2CCCN(C(=O)c3cnc(C)cn3)CC2)cs1`, -4.81%. On to `c1ccc2c(c1)OCCC2NCc1ccc(N2CCOCC2)cc1` (configuration not stated), for which the cytotoxicity at 10 µM is -13.7%.

In the case of `CCc1[nH]ncc1C(=O)N1CCCN(Cc2cnn(C)c2)CC1`, the cytotoxicity at 10 µM worked out at 1.71%. Turning to `COCC(=O)N1CC(c2csc(NC(C)=O)n2)C1`, the cytotoxicity at 10 µM was -8.8%. Consider `CC(=O)NCCCNCc1ccc(Cl)c2cccnc12`, for which the cytotoxicity at 10 µM is -3.17%.

Turning to `c1cncc(N2CCCn3nnc(CN4CCOCC4)c3C2)c1`, the cytotoxicity at 10 µM was 2.46%.

For `NC(=O)C1CCN(CCc2ccc(NC(=O)C3CCC3)cc2)CC1`, the cytotoxicity at 10 µM is -3.86%. Under `Cc1cnn(CCNC(C)C(=O)Nc2ccc(Cl)cn2)c1` (configuration not stated) stands 0.858%.

For the molecule `CCCS(=O)(=O)N1CCCC(c2cccc(C(=O)O)c2)C1` (configuration not stated), the cytotoxicity at 10 µM is 6.09%.

`OC1(CNC2CCN(c3ccccn3)CC2)CCc2ccccc21` (configuration not stated): the cytotoxicity at 10 µM was -3.48%. Under `NC(=O)c1ccc(C(=O)N2CCCC(n3ccnc3)C2)s1` (configuration not stated) stands -20.5%. Under `CCOCCN1CCN(Cc2nc(CC(C)C)no2)CC1` stands -13%; under `Cc1noc([C@H]2C[C@H]3OCC[C@H]3N(C3CCC3)C2)n1`, -129%.

Take `COc1ccc(CN2CCSCC2)c(OC)c1`: the cytotoxicity at 10 µM was determined as 7.94%. With `CCc1nc(C2CCCN(C(=O)c3ccc4[nH]nnc4c3)C2)no1` (configuration not stated) the figure was 2.67%. Under `Cc1noc(C)c1C(=O)NCCN1CCN(c2ccccc2)CC1` stands -10.8%; under `O=c1cc(CN(CCO)C2CC2)nc2ccccn12`, -1.05%; under `Cn1cc(CC2CC(=O)N(Cc3ccc(Cl)cc3)C2=O)cn1` (configuration not stated), -0.276%. With `CC(=O)c1cccc(OC(C)C(=O)Nc2cnn(CCN(C)C)c2)c1` (configuration not stated) the figure was 3.45%; with `COc1nc2ccn(CCc3cc(O)nc(C)n3)c(=O)c2cc1C#N`, 10.9%. Consider `Cc1c(Br)cnn1C(C)C(=O)Nc1nncs1` (configuration not stated), for which the cytotoxicity at 10 µM is -4.61%.

Regarding `N#CCCN(Cc1ccccn1)C(=O)c1cccc(CN2CCCC2)c1`, the cytotoxicity at 10 µM came out at 4.93%. On to `COc1cccc(CNCc2cccnc2-n2cccn2)c1OC`, for which the cytotoxicity at 10 µM came out at 2.86%. Under `Cc1nc(N2CCCC2)nc2c1CCN(Cc1ccsc1)CC2` stands -106%; under `O=C(O)c1cc(S(=O)(=O)Nc2ccc(F)cc2Cl)cc2c1OCCO2`, -8.12%; under `CNC(=O)[C@@H]1C[C@@H](n2cc(-c3ccc(CN4CC=CC4)cc3)nn2)CN1`, 3.76%. With `Cc1cccc(Nc2cc(C3CCCN(CC(N)=O)C3)ccn2)n1` (configuration not stated) the figure was 12.3%; with `Fc1cc(CNc2nncs2)ccc1Cl`, -1.74%; with `O=C(c1ccncc1)N1CCC(Oc2cccc(C(F)(F)F)c2)CC1`, 14.1%. With `CCc1nccn1C1CCCN(C(=O)CCc2nc(C(C)C)no2)C1` (configuration not stated), the cytotoxicity at 10 µM was 5.93%. Under `CN(C)C(=O)c1cc(NC(=O)N2CCCC(C(F)(F)F)C2)ccn1` (configuration not stated) stands -3.58%; under `Cc1c(Br)c(C(F)(F)F)nn1C(C)C(=O)O` (configuration not stated), 8.05%. With `CC(=O)N1CCc2c(nc(N(C)C)nc2NC(C)Cc2cccs2)C1` (configuration not stated) the figure was -42.9%; with `CN(CCc1cccc2ccccc12)Cc1nc(N)nc(N(C)C)n1`, 4.19%.

For the molecule `COCC(=O)N1CCN(Cn2nc(C)c(Br)c2C)CC1`, the cytotoxicity at 10 µM came out at 0.633%. In the case of `CC(=O)N1CCCN(C(=O)NCCCN(C)S(C)(=O)=O)CC1`, the cytotoxicity at 10 µM was -2.44%. `CN(Cc1nc2ccsc2c(=O)[nH]1)C[C@@H]1CCCN2CCCC[C@H]12`: the cytotoxicity at 10 µM was -7.33%. Under `Cc1cc(OCCC(=O)NCc2ccc(F)cc2)nnc1C` stands 4.4%; under `CS(=O)(=O)NCCCN1CCCCC1c1cc2ccccc2[nH]1` (configuration not stated), -10.6%; under `CC(C(=O)N1CCN(c2ncccn2)CC1)n1cncn1` (configuration not stated), -1.24%. For the molecule `CC(C)(C)c1nccc(N2CCN(C3CCS(=O)(=O)C3)CC2)n1` (configuration not stated), the cytotoxicity at 10 µM is 1.05%. Under `COc1ccc(CCNC2CCCN(c3ccc(C)nn3)C2)cc1` (configuration not stated) stands -3.65%; under `Cc1cccc(CN2C[C@@H]3CN(C4CCOCC4)C[C@@H]3C2=O)c1`, -130%; under `CS(=O)(=O)N1CCC(Cc2cnc(Br)cn2)CC1`, 13.4%.

Turning to `c1ccc(-c2nc(CN3CCCC(Cn4cncn4)C3)co2)cc1` (configuration not stated), the cytotoxicity at 10 µM is 3.18%. With `O=C(N1CCCO1)[C@@]12CCO[C@@H]1CCN(Cc1cccnc1)C2` the figure was -4.26%; with `CCN(C(=O)CN1CCn2c(C)nnc2C1)C1=CCCCC1`, 13.4%; with `CC(C)c1nc(C2CCCN2C(=O)CN(C)Cc2ccccc2)no1` (configuration not stated), -4.86%. Under `Cc1nc(COC[C@@]23CCC[C@@H]2CN(Cc2cnn(C)c2)C3)cs1` stands -101%; under `CN(C)C(C(=O)N1CCN(C(=O)c2ccc[nH]2)CC1)c1ccc(F)cc1` (configuration not stated), -5.19%. Take `Cc1cnc2n(c1=O)CC(C(=O)Nc1ccon1)CS2` (configuration not stated): the cytotoxicity at 10 µM worked out at 0.595%.
